Measured values: ChEMBL document CHEMBL2169835, “Flavonoid dimers as novel, potent antileishmanial agents” (J Med Chem, 2012)

Assays:
[1] = Therapeutic index, ratio of IC50 for mouse Peritoneal macrophages to IC50 for SSG-resistant Leishmania donovani 39 amastigote infected in mouse peritoneal macrophages; settings: read-out: Ratio IC50
[2] = Cytotoxicity against mouse Peritoneal macrophages cells after 72 hrs by MTS assay; format: cell-based; settings: Peritoneal macrophage cell
Outline: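 Primary mouse peritoneal elicited macrophages were seeded at 2 × 10^4 cells per well in DMEM with 10% heat-inactivated FBS. They were exposed to graded doses for 72 h at 37 °C in 5% CO2. Survival was read by MTS/PMS tetrazolium reduction (OD 490 nm) relative to untreated control. The IC50 was the concentration halving OD. Results are mean ± SEM of 1–4 independent experiments.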

Leishmania donovani [3] = assay: Antimicrobial activity against SSG-resistant Leishmania donovani 39 amastigote infected in mouse peritoneal macrophages assessed as inhibition of parasite growth after 72 hrs by Giemsa staining method; format: functional, organism-based; settings: Leishmania donovani, 39, 72 h
Outline: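 Mouse peritoneal elicited macrophages were seeded on coverslips at 1 × 10^5 cells per well in DMEM with 10% heat-inactivated FBS and left to attach overnight. They were infected overnight with late-log Ld39 promastigotes (parasite:macrophage 20:1) at 37 °C, 5% CO2, then washed. Compounds were applied for 72 h at 37 °C. Giemsa-stained amastigotes per 100 macrophages gave IC50; N = 1−3.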

Leishmania donovani [4] = assay: Antimicrobial activity against SSG-resistant Leishmania donovani 39 promastigote assessed as inhibition of parasite growth after 72 hrs by MTS assay; format: functional, organism-based; settings: Leishmania donovani, 39, 72 h
Outline: (§1)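 Promastigotes were grown in Schneider's medium pH 6.9 with 10% heat-inactivated FBS at 27 °C, seeded at 1 × 10^5 per well, and exposed to serial concentrations for 72 h at 27 °C. Compounds were in DMSO (≤1% final) or water. MTS:PMS (20:1) was added for 4 h, then OD490 was read. Survival was % of untreated control; IC50 = concentration halving OD; N = 1−4.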

Leishmania donovani [5] = assay: Antimicrobial activity against wild-type Leishmania donovani AG83 promastigote assessed as inhibition of parasite growth after 72 hrs by MTS assay; format: functional, organism-based; settings: AG83, 72 h
Outline: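 Promastigotes were grown in Schneider's medium pH 6.9 with 10% heat-inactivated FBS at 27 °C, seeded at 1 × 10^5 per well, and exposed to serial concentrations for 72 h at 27 °C. Compounds were in DMSO (≤1% final) or water. MTS:PMS (20:1) was added for 4 h, then OD490 was read.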

[6] = Therapeutic index, ratio of IC50 for rat L6 cells to IC50 for Leishmania donovani; format: cell-based; settings: L6 cells (cytotoxicity) versus Leishmania donovani, read-out: Ratio IC50
L6 = assay: Cytotoxicity against rat L6 cells; format: cell-based
Leishmania donovani [7] = assay: Antimicrobial activity against axenically grown Leishmania donovani amastigotes; format: functional, organism-based
Leishmania donovani [8] = assay: Selectivity ratio of IC50 for compound-resistant Leishmania donovani AG83PentR50 promastigote to IC50 for wild-type Leishmania donovani AG83 promastigote; format: functional
[9] = Therapeutic index, ratio of IC50 for mouse Peritoneal macrophages to IC50 for SSG-resistant Leishmania donovani 39 promastigote; settings: read-out: Ratio IC50
Outline: (§2)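 Index is PEM cytotoxicity IC50 over promastigote IC50. For PEM, cells were seeded at 2 × 10^4 per well in supplemented DMEM, given graded doses for 72 h at 37 °C, 5% CO2, and read by MTS survival.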

[10] = Therapeutic index, ratio of IC50 for mouse Peritoneal macrophages to IC50 for pentamidine-resistant Leishmania donovani AG83PentR50 promastigote; settings: read-out: Ratio IC50; outline: as §2
[11] = Therapeutic index, ratio of IC50 for mouse PEM cells to IC50 for wild-type Leishmania donovani AG83 promastigote; format: cell-based; settings: read-out: Ratio IC50; outline: as §2
RAW264.7 = assay: Cytotoxicity against mouse RAW264.7 cells after 72 hrs by MTS assay; format: cell-based; settings: RAW264.7, 72 h
Outline: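 RAW 264.7 murine macrophage line was plated at 1 × 10^4 cells per well in supplemented DMEM. Cells received a graded compound series for 72 h at 37 °C, 5% CO2, with a maximum of 1% DMSO. Viability was measured by MTS with PMS coupling at OD 490 nm, as percent of untreated control. The IC50 was the concentration reducing OD by half, given as mean ± SEM, N = 1–4.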

Leishmania donovani [12] = assay: Antimicrobial activity against pentamidine-resistant Leishmania donovani AG83PentR50 promastigote assessed as inhibition of parasite growth after 72 hrs by MTS assay; format: functional, organism-based; settings: AG83PentR50, 72 h; outline: as §1

Row | SMILES | selectivity ratio [1] | IC50 [2] | IC50 (Leishmania donovani [3]) | IC50 (Leishmania donovani [4]) | IC50 (Leishmania donovani [5]) | IC50 (RAW264.7) | IC50 (Leishmania donovani [12]) | also measured
1 | O=c1c(OCCOCCN(CCOCCOc2c(-c3ccccc3)oc3ccccc3c2=O)Cc2ccncc2)c(-c2ccccc2)oc2ccccc12 | > 10.6 | > 33 µM | 3.1 µM | 3.1 µM | 2.5 µM | – | – | –
2 | COc1ccc(-c2cc(=O)c3c(O)cc(O)c(-c4cc(-c5cc(=O)c6c(O)cc(O)cc6o5)ccc4OC)c3o2)cc1 [ISOGINKGETIN] | – | – | – | – | – | – | – | selectivity ratio [6]: 5.8; IC50 (L6): 11 µM; IC50 (Leishmania donovani [7]): 1.9 µM
3 | N=C(N)c1ccc(OCCCCCOc2ccc(C(=N)N)cc2)cc1 [PENTAMIDINE] | < 1 | 30.4 µM | > 30 µM | 5.3 µM | 13.9 µM | 30 µM | 54.8 µM | Ratio IC50 (Leishmania donovani [8]): 3.9; selectivity ratio [9]: 5.7; selectivity ratio [10]: 0.6; selectivity ratio [11]: 2.2
4 | O=c1cc(-c2ccc(OCCOCCN(CCOCCOc3ccc(-c4cc(=O)c5ccccc5o4)cc3)Cc3ccncc3Br)cc2)oc2ccccc12 | > 13.1 | > 100 µM | > 7.6 µM | > 50 µM | 0.65 µM | – | – | –
5 | O=c1cc(-c2ccc(OCCOCCN(CCOCCOc3ccc(-c4cc(=O)c5cc(F)ccc5o4)cc3)Cc3ccncc3)cc2)oc2ccc(F)cc12 | > 32.3 | > 100 µM | 3.1 µM | 0.36 µM | 0.31 µM | – | – | –
6 | O=c1cc(-c2ccc(OCCN(CCOc3ccc(-c4cc(=O)c5ccccc5o4)cc3)Cc3ccncc3)cc2)oc2ccccc12 | > 10 | > 58 µM | 5.8 µM | > 50 µM | 1.4 µM | – | – | –
7 | COc1ccc(-c2cc(=O)c3c(O)cc(O)cc3o2)cc1-c1c(O)cc(O)c2c(=O)cc(-c3ccc(O)cc3)oc12 [BILOBETIN] | – | – | – | – | – | – | – | IC50 (Leishmania donovani [7]): 2.7 µM
8 | O=c1cc(-c2ccc(OCCOCCN(CCOCCOc3ccc(-c4cc(=O)c5ccccc5o4)cc3)Cc3ccnc(Br)c3)cc2)oc2ccccc12 | > 10 | > 100 µM | > 10 µM | > 50 µM | 1.8 µM | – | – | –
9 | COc1c(-c2ccc(OCCOCCN(CCOCCOc3ccc(-c4oc5ccccc5c(=O)c4OC)cc3)Cc3ccncc3)cc2)oc2ccccc2c1=O | > 9.6 | > 50 µM | 5.2 µM | 0.98 µM | 0.98 µM | – | – | –
10 | Cc1ccc2c(=O)cc(-c3ccc(OCCOCCOCCOCCOCCOc4ccc(-c5cc(=O)c6ccc(C)cc6o5)cc4)cc3)oc2c1 | – | – | – | 7.9 µM | 4.4 µM | > 80 µM | 3.8 µM | –
11 | NC[C@@H]1O[C@H](O[C@H]2[C@@H](O)[C@H](O[C@@H]3[C@@H](O)[C@H](N)C[C@H](N)[C@H]3O[C@H]3O[C@H](CO)[C@@H](O)[C@H](O)[C@H]3N)O[C@@H]2CO)[C@H](N)[C@@H](O)[C@@H]1O [PAROMOMYCIN] | > 2.4 | > 100 µM | 41 µM | 24.5 µM | 62.6 µM | > 100 µM | 85.5 µM | selectivity ratio [9]: > 4.1; selectivity ratio [10]: > 1.2; selectivity ratio [11]: > 1.6
12 | COc1cc(O)c2c(=O)cc(-c3ccc(OC)c(-c4c(O)cc(O)c5c(=O)cc(-c6ccc(O)cc6)oc45)c3)oc2c1 [GINKGETIN] | – | – | – | – | – | – | – | IC50 (Leishmania donovani [7]): 2.8 µM
13 | O=c1cc(-c2ccc(OCCOCCOCCOCCOCCOc3ccc(-c4cc(=O)c5c(O)cc(O)cc5o4)cc3)cc2)oc2cc(O)cc(O)c12 | – | – | – | 1.8 µM | 2.3 µM | > 200 µM | 2.6 µM | –
14 | O=c1cc(-c2ccc(OCCOCCOCCOCCOCCOCCOCCOCCOCCOc3ccc(-c4cc(=O)c5ccccc5o4)cc3)cc2)oc2ccccc12 | – | – | – | 8.6 µM | 9.4 µM | 8.1 µM | 10.6 µM | –
